Holding throughout (format): functional
Assay [1] deals with Acinetobacter baumannii. In words: Antibacterial activity against Acinetobacter baumannii 649 measured after 24 hrs in presence of 25% human serum by microtiter dilution method. To be noted: Acinetobacter baumannii, 649, 24 h. An outline of the steps:
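Blood strain 649 was tested by MH broth microdilution with and without 25% (v/v) human serum added to the medium. The test used a final inoculum of 5 × 10^5 cfu/mL and incubation at 37 °C. The ratio is the MIC in serum over the MIC in MH alone.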

Assay [2] relates to Acinetobacter baumannii. In words: Antibacterial activity against Acinetobacter baumannii 649 measured after 24 hrs by microtiter dilution method. To be noted: Acinetobacter baumannii, 649, 24 h. The method in brief: (§1)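 Broth microdilution in Mueller-Hinton (MH) medium. […] Plates were incubated 24 h at 37 °C. MIC was the lowest peptide concentration that inhibited growth, based on three sets of replicates.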

The subject of assay [3] is Acinetobacter baumannii. In words: Antibacterial activity against polymyxin B/colistin-resistant Acinetobacter baumannii M89955 measured after 24 hrs by microtiter dilution method. An outline of the steps: as §1
Assay [4] concerns Acinetobacter baumannii. Description: Antibacterial activity against polymyxin B/colistin-resistant Acinetobacter baumannii M89953 measured after 24 hrs by microtiter dilution method. An outline of the steps:
as §1

For assay [5], the system named is Acinetobacter baumannii. Description: Antibacterial activity against polymyxin B/colistin-resistant Acinetobacter baumannii M89952 measured after 24 hrs by microtiter dilution method. The method in brief: as §1
For assay [6], the system named is Acinetobacter baumannii. Description: Antibacterial activity against polymyxin B/colistin-resistant Acinetobacter baumannii M89951 measured after 24 hrs by microtiter dilution method. An outline of the steps: as §1
Assay [7] concerns Acinetobacter baumannii. In words: Antibacterial activity against polymyxin B/colistin-resistant Acinetobacter baumannii M89941 measured after 24 hrs by microtiter dilution method. The method in brief: as §1
The subject of assay [8] is Acinetobacter baumannii. Description: Antibacterial activity against polymyxin B/colistin-resistant Acinetobacter baumannii M89963 measured after 24 hrs by microtiter dilution method. An outline of the steps: as §1
The test system of assay [9] is Acinetobacter baumannii. Description: Antibacterial activity against polymyxin B/colistin-resistant Acinetobacter baumannii M89949 measured after 24 hrs by microtiter dilution method. The method in brief:
as §1

Values after ≈ are worked out from the molar mass of the structure shown. Where a SMILES comes first, the peptide text is derived from it. Bridges are numbered along the chain shown (N, C = ends). [ ]: non-standard residue; d: D form. The star is where a group is joined. X1 = CC[C@H](C)CCCCC(=O)*; Dab = NCC[C@H](N)C(=O)O

By MIC is commonly meant the smallest concentration in the dilution series that meets the test's criterion for growth inhibition.

In the case of `CC(=O)N[C@H](CCCCN)C(=O)N[C@H](CC(C)C)C(=O)N[C@H](CCCNC(=N)N)C(=O)N[C@H](CO)C(=O)N[C@H](CC(C)C)C(=O)N[C@H](CC(C)C)C(=O)N[C@H](CCCNC(=N)N)C(=O)N[C@@H](C(=O)N[C@H](CC(C)C)C(=O)N[C@H](CO)C(=O)N[C@H](CCCNC(=N)N)C(=O)N[C@H](C)C(=O)N[C@H](CCCCN)C(=O)N[C@H](C)C(=O)N[C@H](C)C(=O)N[C@H](CCCCN)C(=O)N[C@H](CC(C)C)C(=O)N[C@H](CCCNC(=N)N)C(=O)N[C@@H](C(=O)N[C@H](CC(C)C)C(=O)N[C@H](CC(C)C)C(=O)N[C@H](CCCNC(=N)N)C(=O)N[C@H](C)C(=O)N[C@H](CC(C)C)C(=O)N[C@H](CO)C(=O)N[C@H](CCCNC(=N)N)C(N)=O)[C@H](C)O)[C@H](C)O` (Ac-[dK][dL][dR][dS][dL][dL][dR][dT][dL][dS][dR][dA][dK][dA][dA][dK][dL][dR][dT][dL][dL][dR][dA][dL][dS][dR]-NH2), the minimum inhibitory concentration (MIC) in the assay with Acinetobacter baumannii [1] was 1.3 µM; against Acinetobacter baumannii [2] it was 0.7 µM (≈ 2.12 µg/mL); against Acinetobacter baumannii [3] (M89955, 24 h), 0.7 µM (≈ 2.12 µg/mL); in the assay on Acinetobacter baumannii [4] (M89953, 24 h) it was 0.7 µM (≈ 2.12 µg/mL); against Acinetobacter baumannii [5] (M89952, 24 h) it was 0.7 µM (≈ 2.12 µg/mL); with Acinetobacter baumannii [6] (M89951, 24 h), 0.7 µM (≈ 2.12 µg/mL). In the assay on Acinetobacter baumannii [7] (M89941, 24 h), this molecule had a minimal inhibitory concentration (MIC) of 1.3 µM (≈ 3.94 µg/mL).
Regarding `CC[C@H](C)CCCCC(=O)N[C@@H](CCN)C(=O)N[C@H](C(=O)N[C@@H](CCN)C(=O)N[C@H]1CCNC(=O)[C@H]([C@@H](C)O)NC(=O)[C@H](CCN)NC(=O)[C@H](CCN)NC(=O)[C@H](CC(C)C)NC(=O)[C@@H](Cc2ccccc2)NC(=O)[C@H](CCN)NC1=O)[C@@H](C)O` (X1-[Dab]T[Dab][Dab][Dab][dF]L[Dab][Dab]T; lactam 4-C), the MIC in the assay with Acinetobacter baumannii [8] (M89963, 24 h) is greater than 25 µM; in the assay on Acinetobacter baumannii [3] (M89955, 24 h), greater than 25 µM; in the assay on Acinetobacter baumannii [4] (M89953, 24 h), greater than 25 µM; against Acinetobacter baumannii [5] (M89952, 24 h), greater than 25 µM; with Acinetobacter baumannii [6] (M89951, 24 h) it was greater than 25 µM; in the assay on Acinetobacter baumannii [9] (M89949, 24 h), greater than 25 µM. Moreover, the MIC against Acinetobacter baumannii [7] (M89941, 24 h) was greater than 25 µM.
For COLISTIN, the minimal inhibitory concentration (MIC) against Acinetobacter baumannii [8], with Acinetobacter baumannii [3], in the assay on Acinetobacter baumannii [4], against Acinetobacter baumannii [5], against Acinetobacter baumannii [6] and with Acinetobacter baumannii [9] was greater than 28 µM throughout. The molecule further came in with a minimal inhibitory concentration (MIC) in the assay on Acinetobacter baumannii [7] greater than 28 µM.

The values above are taken from ChEMBL document CHEMBL4339192, “De Novo Designed Amphipathic α-Helical Antimicrobial Peptides Incorporating Dab and Dap Residues on the Polar Face To Treat the Gram-Negative Pathogen, Acinetobacter baumannii” (J Med Chem, 2019).
